Experimental findings from ChEMBL document CHEMBL1143930, “S-Euglobals: biomimetic synthesis, antileishmanial, antimalarial, and antimicrobial activities” (Bioorg Med Chem, 2008) are described below.

In brackets after ≈: the same amount, converted by molar mass. Activity calls are given as the source filed them. The calls are words filed in the database; no cut-off is given here.

The subject of data set [1] is Plasmodium falciparum. Nature of the data set: Antimalarial activity against chloroquine-resistant Plasmodium falciparum W2 by LDH release. The class given is functional, organism-based. The essentials: (§1)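 Infected red cells (W2 or D6), 2% parasitemia, 2% hematocrit, in RPMI 1640 with 10% human serum and 60 µg/mL amikacin, exposed to serial sample dilutions. Incubated 72 h at 37 C under 90% N2/5% O2/5% CO2. Parasite LDH measured with Malstat reagent (30 min, room temperature), then NBT/PES 1 h in dark, stopped with 5% acetic acid, read at 650 nm. IC50 from dose-response curves.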

The subject of data set [2] is Plasmodium falciparum. The data set can be described thus: Antimalarial activity against chloroquine-sensitive Plasmodium falciparum D6 by LDH release assay. Format: functional, organism-based. The essentials:
as §1

A short description of data set [3]: Cytotoxicity against pig LLC-PK11 cells by neutral red assay up to 25 ug/mL. The class given is cell-based, Sus scrofa. The gist of the method:
(§2)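 Cells were seeded at 25,000 per well and incubated 24 h. Test samples were added at a range of concentrations, followed by a further 48 h incubation. Viable cells were quantified by Neutral Red uptake, and IC50 was read from dose curves of percent growth versus concentration.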

The next data set relates to Leishmania donovani. The data set can be described thus: Antileishmanial activity against Leishmania donovani promastigotes after 48 hrs by Alamar blue assay. Format: functional, organism-based. The essentials: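 L. donovani promastigotes were grown in RPMI 1640 with 10% fetal calf serum at 26 C. A 3-day-old culture was diluted to 5 × 10^5 promastigotes/mL, and drug dilutions were made directly in the cell suspension. After 48 h at 26 C, growth was read by Alamar Blue fluorescence (ex 544/em 590 nm). IC50 and IC90 came from percent growth versus concentration curves.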

In another data set the test system is Aspergillus fumigatus. Nature of the data set: Antifungal activity against Aspergillus fumigatus. The class given is functional, organism-based. The essentials:
(§3)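 Modified NCCLS broth microdilution. Samples in DMSO were serially diluted in 0.9% saline and tested in duplicate. Inocula were matched to the 0.5 McFarland standard by absorbance at 630 nm, then diluted in broth. Growth, solvent and media controls were included. Plates were read at 630 nm before and after incubation, and IC50 was taken from percent growth versus concentration.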

The subject of data set [4] is SK-OV-3. Nature of the data set: Cytotoxicity against human SK-OV3 cells by neutral red assay up to 25 ug/mL. Format: functional, cell-based. The gist of the method: as §2
The subject of data set [5] is Vero. The data set can be described thus: Cytotoxicity against african green monkey Vero cells by neutral red assay up to 25 ug/mL. Format: cell-based. The note with it: chlorocebus sabaeus. The essentials:
as §2

The test system of data set [6] is KB. Nature of the data set: Cytotoxicity against human KB cells by neutral red assay up to 25 ug/mL. The class given is functional, cell-based. The gist of the method:
as §2

The next data set relates to Cryptococcus neoformans. Nature of the data set: Antifungal activity against Cryptococcus neoformans. The class given is functional, organism-based. The gist of the method:
as §3

The nature of data set [7]: Selectivity index, ratio of IC50 for african green monkey (Cercopithecus aethiops) Vero cells to IC50 for Plasmodium falciparum W2. The class given is functional. The essentials:
(§4)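 The index is IC50 in Vero cells (Neutral Red, 48 h exposure) divided by IC50 against P. falciparum D6 or W2. For the parasite assay, infected erythrocytes at 2% parasitemia and 2% hematocrit in RPMI 1640 with 10% human serum were incubated 72 h at 37 C under 90% N2, 5% O2, 5% CO2. Parasite LDH was measured with Malstat plus NBT/PES at 650 nm.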

Data set [8] deals with BT-549. Nature of the data set: Cytotoxicity against human BT549 cells by neutral red assay. Format: functional, cell-based. The essentials:
as §2

Data set [9] deals with SK-MEL. Nature of the data set: Cytotoxicity against human SKMEL cells by neutral red assay up to 25 ug/mL. Format: functional, cell-based. The gist of the method:
as §2

In another data set the test system is Candida albicans. The data set can be described thus: Antifungal activity against Candida albicans. The class given is functional, organism-based. The essentials:
as §3

Data set [10] is described as follows: Selectivity index, ratio of IC50 for african green monkey (Cercopithecus aethiops) Vero cells to IC50 for Plasmodium falciparum D6. Format: functional. The essentials: as §4
Data set [11] relates to SK-MEL. Nature of the data set: Cytotoxicity against human SKMEL cells by neutral red assay. The class given is functional, cell-based. The essentials: as §2
The subject of data set [12] is BT-549. The data set can be described thus: Cytotoxicity against human BT549 cells by neutral red assay up to 25 ug/mL. The class given is functional, cell-based. The essentials: as §2
Data set [13] has as its system SK-OV-3. Nature of the data set: Cytotoxicity against human SK-OV3 cells by neutral red assay. Format: functional, cell-based. The gist of the method:
as §2

In data set [14] the test system is Vero. The data set can be described thus: Cytotoxicity against african green monkey Vero cells by neutral red assay. Format: cell-based. The note with it: chlorocebus sabaeus. The gist of the method: as §2
A short description of data set [15]: Cytotoxicity against pig LLC-PK11 cells by neutral red assay. The class given is cell-based. The note with it: Sus scrofa. The gist of the method:
as §2

The next data set relates to Staphylococcus aureus. Nature of the data set: Antibacterial activity against methicillin-resistant Staphylococcus aureus. Format: functional, organism-based. The essentials:
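Modified NCCLS broth microdilution. Samples in DMSO serially diluted in 0.9% saline, tested in duplicate. Inoculum set against 0.5 McFarland standard by absorbance at 630 nm, then diluted in broth. Growth, solvent and media controls included. Plates read at 630 nm before and after incubation. IC50 from percent growth vs concentration; MIC = lowest concentration with no detectable growth.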

Data set [16] concerns KB. The data set can be described thus: Cytotoxicity against human KB cells by neutral red assay. The class given is functional, cell-based. The gist of the method:
as §2

As to `C[C@@H]1CC[C@H]2[C@@H](C)C(=O)O[C@@H]3O[C@@]4(C)CC[C@@H]1[C@]32OO4` [ARTEMISININ], the results for the 50% inhibitory concentration (IC50) in the data set with Plasmodium falciparum [1] and with Plasmodium falciparum [2] were 0.0075 µg/mL (≈ 0.0266 µM) and 0.014 µg/mL (≈ 0.0496 µM), respectively.

Turning to `CC(C)C[C@H]1C[C@]2(CC[C@@H]3C[C@H]2C3(C)C)Oc2c(C=O)c(O)c(C=O)c(O)c21` [ROBUSTADIAL B], the Activity entry (in data set [3]; in the data set on Vero [5]) was “Not Active” throughout. In addition, the IC50 in the data set on Leishmania donovani was 16 µg/mL (≈ 41.4 µM); with BT-549 [8], 25 µg/mL (≈ 64.7 µM); in the data set on Plasmodium falciparum [1], 4.76 µg/mL (≈ 12.3 µM); with Plasmodium falciparum [2], 4.5 µg/mL (≈ 11.6 µM). Also, the IC90 in the data set with Leishmania donovani came to 16 µg/mL (≈ 41.4 µM). Further, the outcome in the data set on Aspergillus fumigatus, in the data set on SK-OV-3 [4], with KB [6], with Cryptococcus neoformans, in the data set on SK-MEL [9] and in the data set on Candida albicans was inactive. Further, the figures for the Selectivity index in data set [7] and in [10] were greater than 5.3 and greater than 5.6, respectively.

Consider `CC(C)CC(=O)c1c(O)c(C=O)c(O)c2c1O[C@@]1(C)[C@H](CC[C@H]3[C@@H]1C3(C)C)C2`, for which the Activity result (in data set [3]; in the data set on Vero [5]) was “Not Active” throughout. The 50% inhibitory concentration (IC50) in the data set with Leishmania donovani was determined as 5.5 µg/mL (≈ 14.2 µM); with SK-MEL [11] it was 25 µg/mL (≈ 64.7 µM); in the data set with Plasmodium falciparum [1], 2.7 µg/mL (≈ 6.99 µM); in the data set on Plasmodium falciparum [2], 3.4 µg/mL (≈ 8.8 µM). This compound registered an IC90 in the data set on Leishmania donovani of 28 µg/mL (≈ 72.4 µM). Besides, the result in the data set with Aspergillus fumigatus, in the data set with SK-OV-3 [4], in the data set with KB [6], in the data set on Cryptococcus neoformans, in the data set with BT-549 [12] and in the data set on Candida albicans was inactive. Further, the values for the Selectivity index in data set [7] and in [10] were greater than 9.3 and greater than 7.4, respectively.

As for `CC(C)CC(=O)c1c(O)c(C=O)c2c(c1O)C[C@H]1C[C@H]3C[C@H](C3(C)C)[C@@]1(CCO)O2`, the IC50 in the data set on SK-OV-3 [13] is 25 µg/mL (≈ 60 µM); with Vero [14], 20 µg/mL (≈ 48 µM); in the data set with Leishmania donovani, 9.5 µg/mL (≈ 22.8 µM); in data set [15] it was 25 µg/mL (≈ 60 µM); in the data set on SK-MEL [11], 25 µg/mL (≈ 60 µM); in the data set with BT-549 [8], 18.5 µg/mL (≈ 44.4 µM). The IC50 in the data set with Staphylococcus aureus is 1 µg/mL (≈ 2.4 µM); with KB [16], 20 µg/mL (≈ 48 µM). The concentration for an effect of 90% (IC90) in the data set on Leishmania donovani came to 33 µg/mL (≈ 79.2 µM). Moreover, the result in the data set on Aspergillus fumigatus, in the data set with Cryptococcus neoformans and in the data set on Candida albicans was inactive. Besides, the lowest concentration to inhibit growth with Staphylococcus aureus (MIC) was 5 µg/mL (≈ 12 µM).

Turning to `COc1cccc2c1C(=O)c1c(O)c3c(c(O)c1C2=O)C[C@@](O)(C(=O)CO)C[C@@H]3O[C@H]1C[C@H](N)[C@H](O)[C@H](C)O1` [DOXORUBICIN], the IC50 in the data set on SK-OV-3 [13] was determined as 0.75 µg/mL (≈ 1.38 µM); in data set [15] it was 0.5 µg/mL (≈ 0.92 µM); with SK-MEL [11], 0.6 µg/mL (≈ 1.1 µM); in the data set with BT-549 [8], 0.6 µg/mL (≈ 1.1 µM); in the data set with KB [16] it was 0.9 µg/mL (≈ 1.66 µM).

`CC(C)C[C@@H]1C[C@@]2(CC[C@@H]3C[C@H]2C3(C)C)Oc2c(C=O)c(O)c(C=O)c(O)c21` [ROBUSTADIAL A]: the half-inhibitory concentration (IC50) with SK-OV-3 [13] is greater than 25 µg/mL; in the data set on Vero [14], 19 µg/mL (≈ 49.2 µM); in the data set with Leishmania donovani, 20 µg/mL (≈ 51.7 µM); in [15], 17 µg/mL (≈ 44 µM); in the data set on SK-MEL [11], greater than 25 µg/mL; with BT-549 [8] it was 19 µg/mL (≈ 49.2 µM). Besides, the concentration for half-maximal inhibition (IC50) stood at 2.8 µg/mL (≈ 7.24 µM) in the data set with Plasmodium falciparum [1] and 4.76 µg/mL (≈ 12.3 µM) in the data set on Plasmodium falciparum [2]. In addition, it took 39 µg/mL (≈ 101 µM) to reach the 90% level with Leishmania donovani (IC90). In addition, the result with Aspergillus fumigatus, in the data set with KB [6], in the data set with Cryptococcus neoformans and in the data set with Candida albicans was inactive. Moreover, the Selectivity index in [7] is 6.8; in [10] it was 4.

On to `CC(C)CC(=O)c1c(O)c(C=O)c(O)c2c1O[C@@]1(CCO)[C@@H](C2)C[C@H]2C[C@@H]1C2(C)C`, for which the IC50 was greater than 25 µg/mL in the data set with SK-OV-3 [13]; greater than 25 µg/mL with Vero [14]; 32 µg/mL (≈ 76.8 µM) in the data set with Leishmania donovani; greater than 25 µg/mL in [15]; greater than 25 µg/mL in the data set with BT-549 [8]; 5 µg/mL (≈ 12 µM) in the data set with Staphylococcus aureus. The compound also gave a concentration for half-maximal inhibition (IC50) in the data set with KB [16] greater than 25 µg/mL. The result with Aspergillus fumigatus, in the data set with Cryptococcus neoformans, with SK-MEL [9] and in the data set with Candida albicans was inactive.
